Results on twelve compounds are retold here after ChEMBL document CHEMBL4257510, “Mercaptoacetate thioesters and their hydrolysate mercaptoacetic acids jointly inhibit metallo-β-lactamase L1” (Medchemcomm, 2018).

SMILES strings stand for the structures. Active and inactive are the calls of the source. No cut-off for these calls is given here.

In data set [1] the test system is Bacteria. As to the kind of experiment: Inhibition of bacterial metallo-beta-lactamase L1 expressed in Escherichia coli BL21 (DE3) at 20 uM using cefazolin as substrate preincubated for 30 mins followed by substrate addition relative to control.
A short description of data set [2]: Inhibition of bacterial metallo-beta-lactamase L1 expressed in Escherichia coli BL21 (DE3) using cefazolin as substrate preincubated for 30 mins followed by substrate addition. Further details: species or system Bacteria. Summed up:
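IC50 measured at 25 °C with 50 µM cefazolin and inhibitor varied over 0.01–2 µM, after 30 min enzyme–inhibitor pre-incubation. Compounds were dissolved in DMSO and diluted in 30 mM Tris pH 7.0, with final DMSO below 0.1%.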

Data set [3] has as its system Bacteria. The experiment in a line: Inhibition of bacterial metallo-beta-lactamase NDM1 expressed in Escherichia coli BL21 (DE3) at 20 uM using cefazolin as substrate preincubated for 30 mins followed by substrate addition.
Data set [4] has as its system Bacteria. As to the kind of experiment: Inhibition of bacterial metallo-beta-lactamase ImiS expressed in Escherichia coli BL21 (DE3) at 20 uM using imipenem as substrate preincubated for 30 mins followed by substrate addition.
Data set [5] has as its system Bacteria. As to the kind of experiment: Inhibition of bacterial metallo-beta-lactamase L1 expressed in Escherichia coli BL21 (DE3) assessed as cefazolin MIC at 16 ug/ml after 16 hrs by broth macrodilution method (reference value: 32 ug/ml). The method in brief: (§1)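 E. coli BL21(DE3) carrying pET26b-L1 was grown overnight in Mueller-Hinton broth at 37 °C, pelleted and resuspended to OD600 0.1. MICs were determined by CLSI broth macrodilution after at least 16 h at 37 °C, taking the lowest concentration with no visible growth. Triplicates in at least two independent experiments; highest MIC reported.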

For a further data set, the system named is Escherichia coli. The experiment in a line: Potentiation of cefazolin-mediated antibacterial activity against Escherichia coli BL21(DE3) assessed as cefazolin MIC at 16 ug/ml after 16 hrs by broth macrodilution method (reference value: 4 ug/ml). It is filed as functional. The method in brief: as §1
Data set [6] relates to Bacteria. The experiment in a line: Inhibition of bacterial metallo-beta-lactamase L1 expressed in Escherichia coli BL21 (DE3) assessed as decrease in cefazolin MIC at 16 ug/ml after 16 hrs by broth macrodilution method relative to control. The method in brief:
as §1

Data set [7] relates to Bacteria. The experiment in a line: Binding affinity to bacterial metallo-beta-lactamase L1 expressed in Escherichia coli BL21 (DE3) treated with 2-(((4-Chlorobenzoyl)methionyl)thio)acetic acid at 2 to 10 mM after 1 hr by STD NMR method. The method in brief:
(§2)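 1H STD-NMR at 300 MHz on-resonance and 2000 MHz off-resonance saturation. Total saturation time 1.5 s, relaxation delay 2.5 s. Samples were run in D2O with 5% DMSO-d6 and 150 mM NaCl at pH 7.5, after 1 h pre-incubation. Compound came from 100 mM stock in DMSO-d6.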

Data set [8] can be described thus: Retention time of compound by HPLC method. It is filed as physicochemical. Summed up: (§3)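 L1-mediated hydrolysis of thioester followed by HPLC under IC50 assay conditions, on a C18 column (150 × 4.6 mm, 5 µm) at 1.0 mL/min.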
Data set [9] in a line: Drug level assessed as bacterial metallo-beta-lactamase L1-mediated compound formation treated with 2-(((4-Chlorobenzoyl)methionyl)thio)acetic acid by HPLC method. The class given is ADME. The settings on record: bacteria. The method in brief:
as §3

The nature of data set [10]: Binding affinity to bacterial metallo-beta-lactamase L1 expressed in Escherichia coli BL21 (DE3) by ITC method. Further details: species or system Bacteria. In general terms: ITC needs no label: the signal is the heat of the interaction.
The subject of data set [11] is Bacteria. As to the kind of experiment: Binding affinity to bacterial metallo-beta-lactamase L1 expressed in Escherichia coli BL21 (DE3) assessed as change in gibbs free energy by ITC method.
Data set [12] relates to Bacteria. The experiment in a line: Binding affinity to bacterial metallo-beta-lactamase L1 expressed in Escherichia coli BL21 (DE3) assessed as change in enthalpy by ITC method.
Data set [13] relates to Bacteria. As to the kind of experiment: Binding affinity to bacterial metallo-beta-lactamase L1 expressed in Escherichia coli BL21 (DE3) assessed as change in entropy by ITC method.
Data set [14] can be described thus: Stability in Tris buffer at pH 6 to 8.5 measured every 2 hrs for 24 hrs by UV-Vis spectroscopic analysis. The settings on record: pH 6, 24 h. It is filed as physicochemical. Summed up:
(§4)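 Thioester in Tris buffer at pH 6.0, 7.0 or 8.5, or at pH 7.0 with increasing L1 concentration. Absorbance at 245 nm was recorded every 2 h over 24 h.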

Data set [15] is described as follows: Drug metabolism assessed as bacterial metallo-beta-lactamase L1-mediated hydrolysis measured every 2 hrs for 24 hrs by UV-Vis spectroscopic analysis. The class given is ADME. The note with it: bacteria. Summed up:
as §4

In data set [16] the test system is Bacteria. The experiment in a line: Binding affinity to bacterial metallo-beta-lactamase L1 expressed in Escherichia coli BL21 (DE3) at 2 to 10 mM after 1 hr by STD NMR method. Summed up:
as §2

Another data set deals with L929. As to the kind of experiment: Cytotoxicity against mouse L929 cells up to 200 uM after 48 hrs by CCK8 assay. The note with it: l929, 48 h. It is filed as cell-based. Background: Tetrazolium assays rely on reduction of a dye to a coloured formazan, in cell work by metabolically active cells.

Regarding `CSCC[C@H](NC(=O)c1cccc(Br)c1)C(=O)SCC(=O)O`, the inhibition (usually the percentage by which the read-out fell short of the control) in the data set on Bacteria [1] fell in the range of 90 to 95%. Also, the IC50 (in general, the concentration at which inhibition is half-maximal) in [2] is 1200 nM. The inhibition result with Bacteria [3] and with Bacteria [4] was “inactive” throughout. For the same compound, the results for the MIC with Bacteria [5] and with Escherichia coli were 16 µg/mL and 4 µg/mL, respectively. The fold change (FC) in the data set with Bacteria [6] lay in the range of 2 to 4.
Take `O=C(O)CS`: in the data set on Bacteria [7], the result was Active.
Compound `CSCC[C@H](NC(=O)c1ccc(Cl)cc1)C(=O)O` showed a Retention_time in data set [8] of 4.2 min. Further, the Drug metabolism entry in [9] is given as “Metabolite_Detected”. Besides, in the data set on Bacteria [7], the result was Active.
For the compound `O=C(O)CSC(=O)[C@H](Cc1c[nH]c2ccccc12)NC(=O)c1ccc(C(F)(F)F)cc1`, the inhibition in the data set on Bacteria [1] lay in the range of 90 to 95%. Further, in data set [2], the IC50 is 1030 nM. For the same compound, the inhibition result in the data set on Bacteria [3] and in the data set on Bacteria [4] was “inactive” each time. For the same compound, the figures for the MIC in the data set on Bacteria [5] and with Escherichia coli were 16 µg/mL and 4 µg/mL, respectively. Besides, the fold change (FC) with Bacteria [6] fell in the range of 2 to 4.
As to `O=C(O)CSC(=O)[C@H](Cc1c[nH]c2ccccc12)NC(=O)c1ccc(Cl)cc1`, in the data set with Bacteria [1], the inhibition lay in the range of 90 to 95%. The compound further yielded an IC50 in data set [2] of 190 nM. Also, the inhibition result in the data set on Bacteria [3] and in the data set on Bacteria [4] was “inactive” throughout. Also, the MIC came to 8 µg/mL with Bacteria [5] and 4 µg/mL in the data set with Escherichia coli. Moreover, the fold change (FC) in the data set on Bacteria [6] is 2 to 4.
`O=C(O)CSC(=O)[C@H](Cc1c[nH]c2ccccc12)NC(=O)c1cccc([N+](=O)[O-])c1` yielded an inhibition in the data set on Bacteria [1] of 90 to 95%. The same compound returned an IC50 in data set [2] of 800 nM. Further, the inhibition entry with Bacteria [3] and in the data set with Bacteria [4] was “inactive” throughout. For the same compound, the results for the MIC in the data set with Bacteria [5] and in the data set with Escherichia coli were 16 µg/mL and 4 µg/mL, respectively. Moreover, in the data set on Bacteria [6], the fold change (FC) was in the range of 2 to 4.
`CSCC[C@H](NC(=O)c1ccc(Cl)cc1)C(=O)SCC(=O)O`: the Kd (usually the constant that tells how readily two partners part at equilibrium) in [10] was determined as 19700 nM. Also, in the data set with Bacteria [11], the deltaG is -6.43 kcal/mol. This compound yielded an inhibition in the data set on Bacteria [1] of 90 to 95%. In data set [2], this compound had an IC50 of 940 nM. Moreover, the inhibition result with Bacteria [3] and with Bacteria [4] was “inactive” in each case. In addition, the deltaH in the data set on Bacteria [12] is -28.2 kcal/mol. The TdeltaS in the data set on Bacteria [13] was -21.8 kcal/mol. In addition, the Stability result in data set [14] is given as “Stable”. For the same compound, in data set [15], the Drug metabolism entry was “Metabolite_Detected”. The compound further came in with a Retention_time in data set [8] of 4.5 min. For the same compound, the outcome in the data set with Bacteria [16] was Active. Besides, the figures for the MIC in the data set on Bacteria [5] and in the data set with Escherichia coli were 16 µg/mL and 4 µg/mL, respectively. Also, the fold change (FC) in the data set with Bacteria [6] was 2 to 4. Moreover, the Activity entry in the data set on L929 is “Non-Toxic”.
Turning to `O=C(O)CSC(=O)[C@H](Cc1c[nH]c2ccccc12)NC(=O)c1ccc([N+](=O)[O-])cc1`, the inhibition in the data set on Bacteria [1] is 90 to 95%. In [2], the IC50 turned out to be 370 nM. The inhibition result in the data set on Bacteria [3] and with Bacteria [4] was “inactive” each time. Further, the Stability entry in data set [14] was “Stable”. Moreover, the Drug metabolism result in [15] was “Metabolite_Detected”. In addition, the MIC with Bacteria [5] came to 8 µg/mL; in the data set on Escherichia coli, 4 µg/mL. The fold change (FC) in the data set on Bacteria [6] lay in the range of 2 to 4.
`CSCC[C@H](NC(=O)c1ccc([N+](=O)[O-])cc1)C(=O)SCC(=O)O`: the Kd in [10] turned out to be 5500 nM. In the data set on Bacteria [11], the deltaG is -7.18 kcal/mol. The compound further displayed an inhibition in the data set with Bacteria [1] of 90 to 95%. In [2], the IC50 is 170 nM. Besides, the inhibition result with Bacteria [3] and in the data set with Bacteria [4] was “inactive” throughout. Also, the deltaH in the data set with Bacteria [12] was -16.8 kcal/mol. The TdeltaS in the data set with Bacteria [13] is -9.6 kcal/mol. Further, the Stability result in data set [14] is “Stable”. Besides, the Drug metabolism result in data set [15] was “Metabolite_Detected”. The MIC turned out to be 8 µg/mL in the data set with Bacteria [5] and 4 µg/mL with Escherichia coli. Also, the fold change (FC) with Bacteria [6] was in the range of 2 to 4. In the data set on L929, the Activity entry is on record as “Non-Toxic”.
As to `O=C(O)CSC(=O)[C@H](Cc1c[nH]c2ccccc12)NC(=O)c1ccc(Br)cc1`, the inhibition in the data set on Bacteria [1] lay in the range of 90 to 95%. The compound also showed an IC50 in data set [2] of 880 nM. Further, the inhibition entry in the data set on Bacteria [3] and in the data set on Bacteria [4] was “inactive” throughout. Moreover, the MIC in the data set with Bacteria [5] is 16 µg/mL; in the data set on Escherichia coli, 4 µg/mL. Besides, the fold change (FC) in the data set with Bacteria [6] fell in the range of 2 to 4.
In the case of `O=C(O)CSC(=O)[C@H](Cc1c[nH]c2ccccc12)NC(=O)c1ccc(F)cc1`, the inhibition in the data set on Bacteria [1] fell in the range of 90 to 95%. This compound also yielded an IC50 in data set [2] of 750 nM. Besides, the inhibition entry in the data set with Bacteria [3] and in the data set on Bacteria [4] was “inactive” throughout. The MIC with Bacteria [5] is 16 µg/mL; in the data set with Escherichia coli it was 4 µg/mL. Besides, the fold change (FC) in the data set with Bacteria [6] is 2 to 4.
Consider `O=C(O)CSC(=O)[C@H](Cc1c[nH]c2ccccc12)NC(=O)c1cccc(Br)c1`, for which the inhibition in the data set with Bacteria [1] was 90 to 95%. This compound displayed an IC50 in [2] of 620 nM. The inhibition entry in the data set with Bacteria [3] and with Bacteria [4] was “inactive” in each case. The MIC in the data set with Bacteria [5] was 16 µg/mL; with Escherichia coli it was 4 µg/mL. The fold change (FC) in the data set with Bacteria [6] is 2 to 4.
